Assay [1] concerns MCF7. Briefly: Cytotoxicity against human MCF7 cells assessed as reduction in cell viability by MTT assay. Format: functional, cell-based. An outline of the steps:
(§1)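 Survival of each cell line measured across a range of compound concentrations. Percent inhibition of viability at each concentration calculated against untreated control and IC50 estimated. MEFs were TDP1+/+ and TDP1–/– primary cells. Mean ± SD of at least three experiments in duplicate.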

Assay [2] deals with T1, DNA topoisomerase 1 (Homo sapiens) (UniProt P11387).
T1 sequence (whole entry): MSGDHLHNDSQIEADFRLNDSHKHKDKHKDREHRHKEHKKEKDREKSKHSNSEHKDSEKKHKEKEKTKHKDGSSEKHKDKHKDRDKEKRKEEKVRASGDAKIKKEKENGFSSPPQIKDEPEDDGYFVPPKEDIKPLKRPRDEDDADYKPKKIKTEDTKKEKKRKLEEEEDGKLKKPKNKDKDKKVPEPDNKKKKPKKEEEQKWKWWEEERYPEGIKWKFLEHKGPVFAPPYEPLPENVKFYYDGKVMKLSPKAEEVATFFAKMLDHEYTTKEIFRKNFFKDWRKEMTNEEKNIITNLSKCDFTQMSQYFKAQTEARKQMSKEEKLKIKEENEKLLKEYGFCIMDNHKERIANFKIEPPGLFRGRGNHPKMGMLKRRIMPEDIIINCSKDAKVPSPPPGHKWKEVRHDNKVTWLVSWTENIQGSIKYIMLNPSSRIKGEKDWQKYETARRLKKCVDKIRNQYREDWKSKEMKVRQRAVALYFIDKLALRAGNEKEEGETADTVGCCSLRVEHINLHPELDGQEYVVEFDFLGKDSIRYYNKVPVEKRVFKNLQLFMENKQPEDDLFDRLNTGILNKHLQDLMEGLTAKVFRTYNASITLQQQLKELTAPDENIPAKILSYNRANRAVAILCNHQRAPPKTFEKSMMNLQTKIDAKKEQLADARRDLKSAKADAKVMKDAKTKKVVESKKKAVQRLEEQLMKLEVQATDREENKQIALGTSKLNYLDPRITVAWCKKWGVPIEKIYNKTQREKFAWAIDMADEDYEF
Briefly: Inhibition of CPT-induced recombinant human EGFP-tagged topoisomerase-1- DNA cleavage complex formation assessed as restoration of Top1 mobility at 20 uM after 10 mins by FRAP assay. Also noted: scale not given: the % may be the effect or the level left. An outline of the steps:
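FRAP in living MCF7 cells transiently expressing EGFP-human Top1, 37 °C chamber. Treatment was CPT 5 μM or compound 20 μM for 10 min, or CPT for 10 min then compound for 10 min. A subnuclear spot was bleached for 30 ms at 488 nm; curves normalized to the prebleach signal.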

Assay [3] addresses T1, DNA topoisomerase 1 (Homo sapiens). Briefly: Inhibition of topoisomerase-1 in human MCF7 whole cell extracts at 0.25 to 5 uM using supercoiled pBS SK(+) DNA as substrate after 15 mins by ethidium bromide staining based agarose gel electrophoresis method. An outline of the steps: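 Ex vivo relaxation assay with MCF7 whole-cell lysate as the Top1 source and supercoiled pBS (SK+) DNA. Compound either preincubated with lysate for 5 min before DNA, or added simultaneously; then 37 °C for 15 min. CPT control at 5 μM. Read on agarose gel; mean ± SD, n=3.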

Assay [4] relates to HEK293. Nature of the assay: Cytotoxicity against HEK293 cells assessed as reduction in cell viability by MTT assay. To be noted: Homo sapiens. The class given is cell-based. An outline of the steps:
as §1
On the technique in general: Formazan colour is commonly taken as a measure of viable cells.

Assay [5] concerns the target T2, DNA topoisomerase 1 (Homo sapiens, UniProt P11387).
T2 sequence (P11387 whole entry): T1 sequence (whole entry)
Nature of the assay: Binding affinity to recombinant human topoisomerase-1 expressed in baculovirus infected sf9 cells by spectrofluorimetric method. In outline:
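Purified Top1 (200 nM) incubated with compound at 0–11 μM, 25 °C, 10 min. Tryptophan emission read at 350 nm (ex 295 nm). Fraction bound B = (F0 – F)/Fmax, with Fmax taken from a double-reciprocal 1/(F0 – F) vs 1/[X] plot; KD derived from this. Mean ± SD, n=3.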

The target of assay [6] is T1, DNA topoisomerase 1 (Homo sapiens). Nature of the assay: Ratio of EC50 for recombinant human topoisomerase-1 expressed in baculovirus infected sf9 cells simultaneously incubated with substrate to EC50 for recombinant human topoisomerase-1 expressed in baculovirus infected sf9 cells preincubated for 5 mins followed by substrate addition. In outline: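 Recombinant human Top1 purified from baculovirus-infected Sf-9 cells; 30 fmol enzyme with 90 fmol supercoiled pBS (SK+) DNA (3:1 molar ratio) in relaxation buffer. Compound either preincubated with enzyme 5 min before DNA, or added simultaneously; then 37 °C, 15 min. Relaxation on 1% agarose; % inhibition quantified, EC50 from three experiments (mean ± SD).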

A short description of assay [7]: Cytotoxicity against human NIH:OVCAR3 cells assessed as reduction in cell viability by MTT assay. Format: functional, cell-based. To be noted: OVCAR-3. An outline of the steps: as §1
In assay [8] the test system is MCF7. Briefly: Induction of ROS accumulation in human MCF7 cells at 10 uM up to 24 hrs by CM-H2DCFDA dye based spectrofluorometric method relative to control. Format: functional. In outline:
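MCF7 cells treated with 10 μM for the indicated times, with 0.2% DMSO as vehicle control, or pretreated with NAC (10 mM) for 30 min. ROS read as DCF fluorescence from CM-H2DCFDA. Mean ± SD of three independent experiments.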

The subject of assay [9] is HCT-116. Briefly: Cytotoxicity against human HCT116 cells assessed as reduction in cell viability by MTT assay. Format: functional, cell-based. In outline: as §1
Assay [10] deals with T1, DNA topoisomerase 1 (Homo sapiens). Nature of the assay: Binding affinity to recombinant human topoisomerase-1 expressed in baculovirus infected sf9 cells assessed as intrinsic tryptophan fluorescence quenching up to 1.25 uM by Job's plot analysis. In outline: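 Job plot by continuous variation: Top1 (from Sf-9 cells infected with recombinant baculovirus) and compound varied to a combined final 1.25 μM. Tryptophan fluorescence quenching read at 350 nm with excitation at 295 nm. Mean ± SD of three independent experiments.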

Assay [11] concerns MCF7. Nature of the assay: Cytotoxicity against human MCF7 cells transfected with control SiRNA assessed as reduction in cell viability by MTT assay. Format: functional, cell-based. An outline of the steps:
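MCF7 cells transfected with Top1 or control siRNA for 72 h; knockdown confirmed by Western blot with actin as loading control. Percent survival then plotted against compound concentration.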

The target in assay [12] is T1, DNA topoisomerase 1 (Homo sapiens). Nature of the assay: Inhibition of CPT-induced recombinant human topoisomerase1-supercoiled pBS SK(+) DNA cleavage complex after 30 mins using topoisomerase1 expressed in baculovirus infected sf9 cells by ethidium bromide staining based agarose gel electrophoresis method. In outline: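 Plasmid cleavage assay: 50 fmol supercoiled pBS (SK+) with 100 fmol recombinant Top1 plus compound or CPT, or Top1 with CPT before compound addition, at 37 °C for 30 min. Nicked (form II) and supercoiled (form I) DNA resolved by gel.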

The source made the active and inactive calls. The rule behind the calls is not given here.

The values below come from ChEMBL document CHEMBL4024789, “Neutral Porphyrin Derivative Exerts Anticancer Activity by Targeting Cellular Topoisomerase I (Top1) and Promotes Apoptotic Cell Death without Stabilizing Top1-DNA Cleavage Complexes” (J Med Chem, 2018).

Take `CN(C)c1ccc(-c2c3nc(c(-c4ccc(N(C)C)cc4)c4ccc([nH]4)c(-c4ccc(C(=O)O)cc4)c4nc(c(-c5ccc(C(=O)O)cc5)c5ccc2[nH]5)C=C4)C=C3)cc1`: the IC50 in [1] is 2170 nM; in assay [4], > 10000 nM; in [7] it was 5190 nM; in assay [9] it was 4390 nM; in assay [11], 2240 nM. The Activity in assay [2] was in the range of 12 to 15%. Besides, in [3], the inhibition result was “Active”. Besides, the dissociation constant (Kd) in [5] is 381 nM. The Ratio EC50 in [6] lay in the range of 4 to 5. Further, in assay [8], the “fold change (FC)” value is given as 3 - 5. In assay [10], the outcome was Active. In assay [12], the inhibition result is “Dose-dependent effect”.

The term IC50 denotes the concentration that gives 50% inhibition. In general, Kd refers to the free concentration of one partner at which half of the binding sites on the other are occupied at equilibrium, for simple one-to-one binding.
